According to ChEMBL document CHEMBL4414579, “Natural Hydroxamate-Containing Siderophore Acremonpeptides A-D and an Aluminum Complex of Acremonpeptide D from the Marine-Derived Acremonium persicinum SCSIO 115” (J Nat Prod, 2019):
Calls of active or inactive are those of the source. The calls are words filed in the database; no cut-off is given here. Square brackets hold non-standard residues; d marks the D form. Peptide text beside a SMILES is read from it. Orn(N5-OH,N5-Ac) = CC(=O)N(O)CCC[C@H](N)C(=O)O

Experiments:
Format in all cases: functional, organism-based
[1] = tested on: Bacillus thuringiensis; assay: Antibacterial activity against Bacillus thuringiensis W102 up to 100 ug/ml by CLSI based method
[2] = tested on: Bacillus thuringiensis; assay: Antibacterial activity against Bacillus thuringiensis BT01 up to 100 ug/ml by CLSI based method
[3] = tested on: Staphylococcus aureus; assay: Antibacterial activity against Staphylococcus aureus ATCC 29213 up to 100 ug/ml by CLSI based method
[4] = tested on: Candida albicans; assay: Antifungal activity against Candida albicans CMCC(F) 98001
In short: (§1)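 Tested against the yeast by a previously reported antimicrobial method, at concentrations up to 100 μg/mL.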

[5] = tested on: Escherichia coli; assay: Antibacterial activity against Escherichia coli ATCC 25922 up to 100 ug/ml by CLSI based method
[6] = tested on: Escherichia coli; assay: Antibacterial activity against drug-resistant Escherichia coli E11 up to 100 ug/ml by CLSI based method
In short: (§2)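 Both strains were clinical isolates. They were screened within a panel of nine bacteria and two Candida albicans strains, at concentrations up to 100 μg/mL, by a previously reported method.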

[7] = tested on: Klebsiella pneumoniae; assay: Antibacterial activity against Klebsiella pneumoniae ATCC 13883 up to 100 ug/ml by CLSI based method
[8] = tested on: Staphylococcus aureus; assay: Antibacterial activity against methicillin resistant Staphylococcus aureus shhs-A1 up to 100 ug/ml by CLSI based method; in short: as §2
[9] = tested on: Human alphaherpesvirus 1; assay: Antiviral activity against HSV-1 infected in African green monkey Vero cells assessed as inhibition of GFP expression after 72 hrs by GFP-based fluorescence microscopic analysis; conditions: Human alphaherpesvirus 1, Vero
In short: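 Vero cells were infected at MOI 1.0 with recombinant HSV-1 carrying a GFP reporter. Cells were treated with compounds at 10 μM final or an equal amount of DMSO, with ganciclovir as positive control, and GFP was monitored by fluorescence microscopy. For EC50, infected cells were treated at several concentrations in triplicate, and viral load was measured by TCID50 at 72 h postinfection.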

[10] = tested on: Candida albicans; assay: Antifungal activity against Candida albicans ATCC 96901; in short: as §1
[11] = tested on: Enterococcus faecalis; assay: Antibacterial activity against Enterococcus faecalis ATCC 29212 up to 100 ug/ml by CLSI based method
[12] = tested on: Acinetobacter baumannii; assay: Antibacterial activity against Acinetobacter baumannii ATCC 19606 up to 100 ug/ml by CLSI based method; conditions: ATCC 19606 = CIP 70.34 = JCM 6841
[13] = tested on: Human alphaherpesvirus 1; assay: Inhibition of UL42 gene transcription in HSV-1 infected in African green monkey Vero cells at 10 uM by qRT-PCR analysis
In short: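 Vero cells were infected with GFP-reporter HSV-1 at MOI 1.0, then exposed to compounds at 10 μM final or DMSO. Viral gene transcription was quantified by qRT-PCR, with ganciclovir as positive control and NTC as negative control.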

## CC(=O)N(O)CCC[C@@H]1NC(=O)[C@H](CCCN(O)C(C)=O)NC(=O)[C@H](Cc2ccccc2)NC(=O)[C@H](CC(C)C)NC(=O)[C@H](Cc2ccccc2)NC(=O)[C@H](CCCN(O)C(C)=O)NC1=O (cyclo(FLF[Orn(N5-OH,N5-Ac)][Orn(N5-OH,N5-Ac)][Orn(N5-OH,N5-Ac)]))
[1]
  Activity: inactive
[2]
  Activity: inactive
[3]
  Activity: inactive
[4]
  Activity: inactive
[5]
  Activity: inactive
[6]
  Activity: inactive
[7]
  Activity: inactive
[8]
  Activity: inactive
[9]
  EC50: 27 µM
[10]
  Activity: inactive
[11]
  Activity: inactive
[12]
  Activity: inactive

## CC(=O)N(O)CCC[C@@H]1NC(=O)[C@H](CCCN(O)C(C)=O)NC(=O)[C@H](CCCN(O)C(C)=O)NC(=O)[C@H](Cc2ccccc2)NC(=O)[C@H](CC(C)C)NC(=O)[C@H](C)NC1=O (cyclo(ALF[Orn(N5-OH,N5-Ac)][Orn(N5-OH,N5-Ac)][Orn(N5-OH,N5-Ac)]))
[1]
  Activity: inactive
[2]
  Activity: inactive
[3]
  Activity: inactive
[4]
  Activity: inactive
[5]
  Activity: inactive
[6]
  Activity: inactive
[7]
  Activity: inactive
[13]
  inhibition: Active
[8]
  Activity: inactive
[9]
  EC50: 8.7 µM
[10]
  Activity: inactive
[11]
  Activity: inactive
[12]
  Activity: inactive

## CC(=O)N(O)CCC[C@@H]1NC(=O)[C@H](CCCN(O)C(C)=O)NC(=O)[C@H](Cc2ccccc2)NC(=O)[C@H](CC(C)C)NC(=O)[C@H](Cc2c[nH]c3ccccc23)NC(=O)[C@H](CCCN(O)C(C)=O)NC1=O (cyclo(F[Orn(N5-OH,N5-Ac)][Orn(N5-OH,N5-Ac)][Orn(N5-OH,N5-Ac)]WL))
[1]
  Activity: inactive
[2]
  Activity: inactive
[3]
  Activity: inactive
[4]
  Activity: inactive
[5]
  Activity: inactive
[6]
  Activity: inactive
[7]
  Activity: inactive
[8]
  Activity: inactive
[9]
  EC50: 24 µM
[10]
  Activity: inactive
[11]
  Activity: inactive
[12]
  Activity: inactive

## Nc1nc2c(ncn2COC(CO)CO)c(=O)[nH]1 [GANCICLOVIR]
[13]
  inhibition: Active
[9]
  EC50: 0.025 µM

## CC(=O)N(O)CCC[C@@H]1NC(=O)[C@H](CCCN(O)C(C)=O)NC(=O)[C@H](CCCN(O)C(C)=O)NC(=O)[C@H](Cc2ccccc2)NC(=O)[C@H](CC(C)C)NC(=O)[C@H](CO)NC1=O (cyclo(F[Orn(N5-OH,N5-Ac)][Orn(N5-OH,N5-Ac)][Orn(N5-OH,N5-Ac)]SL))
[1]
  Activity: inactive
[2]
  Activity: inactive
[3]
  Activity: inactive
[4]
  Activity: inactive
[5]
  Activity: inactive
[6]
  Activity: inactive
[7]
  Activity: inactive
[13]
  inhibition: Active
[8]
  Activity: inactive
[9]
  EC50: 16 µM
[10]
  Activity: inactive
[11]
  Activity: inactive
[12]
  Activity: inactive
